Data reported in article PMC3498827 (The Biochemical journal, 2012).

Experiments:
wild-type LmPYK = wild-type LmPYK (Leishmania mexicana, UniProt Q27686); assay: qHTS / LmPYK activity assay; format: biochemical
Chemical stability = conditions: hydrolysis of the linkage to saccharin moiety
HsRPYK = HsRPYK (Homo sapiens, UniProt P30613); assay: Inhibition of HsRPYK; format: biochemical
[1] = target: rabbit lactate dehydrogenase (Oryctolagus cuniculus, UniProt P13491); assay: Inhibition of coupling enzyme lactate dehydrogenase; format: biochemical; conditions: active-site Lys56
LmPYK = LmPYK (Leishmania mexicana, UniProt Q27686); assay: PYK inhibitor assay; format: biochemical
In short: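 Pre-incubation mix held at 25 °C: LmPYK 1.6 U/mL, 0.4 mM PEP, 3.2 U/mL lactate dehydrogenase and 0.2 mM NADH in 50 mM TEA pH 7.2, 100 mM KCl, 3 mM MgCl2, 10% glycerol. Test compound (final 50 µM, from DMSO stock) added last; buffer-only control. Every 20 min […], an aliquot was started with 0.2 mM ADP (final). A340 decrease followed for 2 min. Initial rate expressed as % of control.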

Solubility = format: physicochemical; conditions: relative to original screening hit NCGC00186526
[2] = target: Lys335Arg mutant of LmPYK (Leishmania mexicana, UniProt Q27686, K336R); assay: PYK inhibitor assay with Lys335Arg mutant; format: biochemical; conditions: 50 µM DBS, 0.4 mM PEP, identical assay conditions to wild-type
[3] = tested on: four human PYK isoenzymes; assay: Irreversible inhibition of human PYK isoenzymes; format: biochemical

Sequence of HsRPYK (P30613 whole entry): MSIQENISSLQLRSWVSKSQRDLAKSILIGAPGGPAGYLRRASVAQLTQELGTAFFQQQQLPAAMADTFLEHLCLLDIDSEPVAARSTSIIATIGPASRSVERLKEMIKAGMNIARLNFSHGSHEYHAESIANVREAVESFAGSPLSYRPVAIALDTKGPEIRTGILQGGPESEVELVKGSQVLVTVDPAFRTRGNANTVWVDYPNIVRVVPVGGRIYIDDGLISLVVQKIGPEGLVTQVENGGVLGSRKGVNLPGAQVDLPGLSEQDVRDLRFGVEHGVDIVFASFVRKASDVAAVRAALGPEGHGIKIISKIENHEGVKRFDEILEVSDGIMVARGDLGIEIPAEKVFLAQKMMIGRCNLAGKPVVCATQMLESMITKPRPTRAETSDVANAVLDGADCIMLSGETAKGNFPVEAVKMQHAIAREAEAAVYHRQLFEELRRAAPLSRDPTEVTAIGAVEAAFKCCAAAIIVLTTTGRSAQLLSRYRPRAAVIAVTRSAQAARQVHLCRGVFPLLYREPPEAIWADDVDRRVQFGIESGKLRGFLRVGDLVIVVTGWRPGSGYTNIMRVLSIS

Row | Compound | IC50 (wild-type LmPYK) [µM] | stability (Chemical stability) | IC50 (HsRPYK) [µM] | inhibition of rabbit lactate dehydrogenase [1] | time to maximal inhibition (LmPYK; 50 µM DBS, 25 °C) | inhibition at 50 µM (LmPYK; read-out: Maximal inhibition) [%] | solubility (Solubility) | change in activity over time [2] | irreversible inhibition [3]
1 | Cc1ccc(C)c(OC2=NS(=O)(=O)c3ccccc32)c1 [NCGC00186526] | 10 | – | – | – | – | – | – | – | –
2 | Cc1ccc(C)c(SC2=NS(=O)(=O)c3ccccc32)c1 [NCGC00188411] | 5 | Stable | – | – | – | – | – | – | –
3 | O=C(O)c1ccc(SC2=NS(=O)(=O)c3ccccc32)cc1 [DBS, 4-[(1,1-dioxo-1,2-benzothiazol-3-yl)sulfanyl]benzoic acid] | – | improved stability and solubility profiles | 8 | inability of DBS to inhibit | ~ 250 min | ~80 | improved stability and solubility profiles | essentially no change in activity over time | irreversibly inhibited
